Our source for the EC50, Activity and Ratio EC50 values is ChEMBL document CHEMBL2157875, “Design, synthesis and in vitro evaluation of a series of α-substituted phenylpropanoic acid PPARγ agonists to further investigate the stereochemistry-activity relationship” (Bioorg Med Chem, 2012).

Holding throughout (format): cell-based
Test [1] concerns the target T1, Peroxisome proliferator-activated receptor alpha (Homo sapiens, UniProt Q07869).
T1 sequence (Q07869 whole entry): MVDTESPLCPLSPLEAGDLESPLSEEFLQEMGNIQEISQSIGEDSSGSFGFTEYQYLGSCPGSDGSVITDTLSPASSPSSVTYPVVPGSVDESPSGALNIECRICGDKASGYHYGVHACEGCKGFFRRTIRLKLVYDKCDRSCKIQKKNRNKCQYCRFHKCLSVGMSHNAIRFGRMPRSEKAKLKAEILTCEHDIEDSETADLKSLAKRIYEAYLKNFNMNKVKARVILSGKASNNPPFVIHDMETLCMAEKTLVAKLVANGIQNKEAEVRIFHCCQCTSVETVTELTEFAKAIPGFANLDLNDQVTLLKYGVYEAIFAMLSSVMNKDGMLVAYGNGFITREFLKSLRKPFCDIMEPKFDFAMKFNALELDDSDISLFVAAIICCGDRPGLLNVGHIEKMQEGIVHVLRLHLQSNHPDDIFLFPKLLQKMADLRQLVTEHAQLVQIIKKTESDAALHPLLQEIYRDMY
Description: Transactivation of human PPARalpha expressed in human HEK293 cells after 16 to 20 hrs by dual luciferase beta-galactosidase reporter gene assay. A digest of the protocol: (§1)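 HEK293 cells were grown in DMEM with 5% FBS and antibiotic-antimycotic at 37 °C in 5% CO2. They were co-transfected by calcium phosphate with 50 ng reporter, 20 ng pCMX-β-galactosidase and 15 ng of each receptor plasmid, made up to 150 ng with pGEM carrier. Ligands were added 8 h later and cells harvested about 16–20 h after. Luciferase was normalized to β-galactosidase; means of triplicates.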
(In a reporter assay the amount or activity of a reporter protein is the signal.)

In test [2] the target is T2, Peroxisome proliferator-activated receptor gamma (Homo sapiens, UniProt P37231).
T2 sequence (P37231 whole entry): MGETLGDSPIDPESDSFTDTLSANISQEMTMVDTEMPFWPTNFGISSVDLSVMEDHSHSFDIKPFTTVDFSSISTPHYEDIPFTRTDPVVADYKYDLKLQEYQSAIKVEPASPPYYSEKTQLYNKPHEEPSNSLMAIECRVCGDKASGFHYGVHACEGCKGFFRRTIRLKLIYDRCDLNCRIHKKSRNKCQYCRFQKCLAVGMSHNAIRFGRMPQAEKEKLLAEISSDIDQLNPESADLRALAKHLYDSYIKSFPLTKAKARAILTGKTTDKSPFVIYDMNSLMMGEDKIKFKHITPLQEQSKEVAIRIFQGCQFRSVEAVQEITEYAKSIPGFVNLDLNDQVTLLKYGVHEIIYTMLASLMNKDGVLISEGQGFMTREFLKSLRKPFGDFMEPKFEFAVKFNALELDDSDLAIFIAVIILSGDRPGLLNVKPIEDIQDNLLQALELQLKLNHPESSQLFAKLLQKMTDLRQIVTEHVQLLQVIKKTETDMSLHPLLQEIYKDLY
Description: Transactivation of human PPARgamma expressed in human HEK293 cells after 16 to 20 hrs by dual luciferase beta-galactosidase reporter gene assay. In a few lines:
as §1

Test [3] deals with T3, Peroxisome proliferator-activated receptor gamma (Homo sapiens) (UniProt P37231).
T3 sequence (whole entry): T2 sequence (P37231 whole entry)
In words: Transactivation of human PPARgamma expressed in human HEK293 cells assessed as concentration required for maximum activity after 16 to 20 hrs by dual luciferase beta-galactosidase reporter gene assay. A digest of the protocol: as §1

Test [4] relates to HEK293. In words: Selectivity ratio of EC50 for human PPARalpha expressed in human HEK293 cells to EC50 for human PPARgamma expressed in human HEK293 cells.
Test [5] deals with PPAR delta/gamma (Homo sapiens) (UniProt P37231+Q03181). In words: Selectivity ratio of EC50 for human PPARdelta expressed in human HEK293 cells to EC50 for human PPARgamma expressed in human HEK293 cells.
In test [6] the target is T4, Peroxisome proliferator-activated receptor delta (Homo sapiens, UniProt Q03181).
T4 sequence (Q03181 whole entry): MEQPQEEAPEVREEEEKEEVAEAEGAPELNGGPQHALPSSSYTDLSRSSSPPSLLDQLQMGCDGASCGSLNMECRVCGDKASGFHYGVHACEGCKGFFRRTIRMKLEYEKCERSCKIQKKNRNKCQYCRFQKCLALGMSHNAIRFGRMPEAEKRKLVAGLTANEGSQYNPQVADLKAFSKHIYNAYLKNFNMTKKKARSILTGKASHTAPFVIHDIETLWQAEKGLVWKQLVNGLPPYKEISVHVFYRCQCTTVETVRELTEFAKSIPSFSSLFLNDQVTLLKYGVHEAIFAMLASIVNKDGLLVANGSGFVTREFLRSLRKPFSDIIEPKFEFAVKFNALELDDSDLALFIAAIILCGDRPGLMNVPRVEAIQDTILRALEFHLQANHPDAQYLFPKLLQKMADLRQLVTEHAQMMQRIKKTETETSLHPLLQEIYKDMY
In words: Transactivation of human PPARdelta expressed in human HEK293 cells after 16 to 20 hrs by dual luciferase beta-galactosidase reporter gene assay. In a few lines:
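HEK293 cells grown in DMEM with 5% FBS and antibiotic-antimycotic at 37 °C, 5% CO₂. Calcium phosphate cotransfection per well of 50 ng reporter, 20 ng pCMX-β-galactosidase, 15 ng receptor expression plasmid, pGEM carrier to 150 ng. Ligands added 8 h post-transfection, cells harvested ~16–20 h later. Luciferase normalised to β-galactosidase; means of triplicates.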

With `CCCOc1ccc(C[C@@H](CCc2ccccc2)C(=O)O)cc1CNC(=O)c1ccc(C23CC4CC(CC(C4)C2)C3)cc1`, the EC50 (in general, the concentration needed to bring the measured effect to its halfway point) in test [1] came out at 1760 nM; in test [2] it was 34 nM. In addition, the Activity in test [3] was determined as 1 µM. Moreover, the Ratio EC50 in test [4] and in test [5] was 50 throughout.

`CCCOc1ccc(C[C@@H](CC2CCCCC2)C(=O)O)cc1CNC(=O)c1ccc(C23CC4CC(CC(C4)C2)C3)cc1` yielded an EC50 in test [2] of 12 nM. The Activity in test [3] was 1 µM. In addition, the Ratio EC50 in test [4] and in test [5] was 240 each time.

Regarding `CCCOc1ccc(C[C@H](CCc2ccccc2)C(=O)O)cc1CNC(=O)c1ccc(C23CC4CC(CC(C4)C2)C3)cc1`, the EC50 in test [1] was 770 nM; in test [2], 9.2 nM. For the same compound, in test [3], the Activity stood at 0.05 µM. Also, the Ratio EC50 in test [4] and in test [5] was 50 each time.

The compound `CCCOc1ccc(C[C@H](CC)C(=O)O)cc1CNC(=O)c1ccc(C23CC4CC(CC(C4)C2)C3)cc1` yielded an EC50 in test [6] of 130 nM.

Compound `CCCOc1ccc(C[C@H](CC2CCCCC2)C(=O)O)cc1CNC(=O)c1ccc(C23CC4CC(CC(C4)C2)C3)cc1` gave an EC50 in test [2] of 22 nM. The Activity in test [3] stood at 1 µM. Also, the Ratio EC50 in test [4] and in test [5] was 240 throughout.
